Assays:
[1] = Biodistribution of [18F]FEDPN in alpha estrogen receptor knock out mouse muscle after 30 min; (n=3); type: ADME, organism-based, Muscle tissue; conditions: in vivo, 0.5 h
Summary of the method: (§1)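 αERKO and βERKO mice, staged by daily vaginal smears and kept on estrogen-free chow, were studied in a nonestrous stage. Each mouse received 11 μCi of tracer in 130 μL of 10% ethanol/saline. Mice were killed at 30 min, 1 h or 2 h (n = 3 each). Organs were removed, blotted, weighed and gamma-counted against an injectate standard. Uptake is given as %ID/g ± SD.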

[2] = Biodistribution of [18F]FEDPN in alpha estrogen receptor knock out mouse spleen after 30 min; (n=3); type: ADME, organism-based; conditions: in vivo, 0.5 h; summary of the method: as §1
[3] = Biodistribution of [18F]FEDPN in beta estrogen receptor knock out mouse fat after 2 h; (n=3); type: ADME, organism-based, Adipose tissue; conditions: in vivo; summary of the method: as §1
[4] = Biodistribution of [18F]FEDPN in beta estrogen receptor knock out mouse spleen after 1 h; (n=3); type: ADME, organism-based; conditions: in vivo; summary of the method: as §1
[5] = Biodistribution of [18F]FEDPN in beta estrogen receptor knock out mouse bone after 1 h; (n=3); type: ADME, organism-based, Bone element; conditions: in vivo; summary of the method: as §1
[6] = Biodistribution of [18F]FEDPN in beta estrogen receptor knock out mouse lung after 1 h; (n=3); type: ADME, organism-based; conditions: in vivo; summary of the method: as §1
[7] = Biodistribution of [18F]FEDPN in alpha estrogen receptor knock out mouse lung after 2 h; (n=3); type: ADME, organism-based; conditions: in vivo; summary of the method: as §1
[8] = Biodistribution of [18F]-FEDPN in rat fat after 1 h when given in tail vein; (n=5); type: ADME, organism-based, Adipose tissue; conditions: in vivo, iv
Summary of the method: (§2)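 Immature female Sprague–Dawley rats (<25 days old) anesthetized with isoflurane/O2. Given 20 µCi tracer by tail vein in 150 µL of 20% ethanol/saline. […] Killed at 30 min, 1 h or 2 h. Blood and organs blotted, weighed and gamma-counted against a standard dilution of the injectate. Reported as %ID/g ± SD, n=5.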

[9] = Biodistribution of [18F]-FEDPN in rat fat after 2 hr when given in tail vein; (n=5); type: ADME, organism-based, Adipose tissue; conditions: in vivo, iv; summary of the method: as §2
[10] = Biodistribution of [18F]-FEDPN in rat heart after 1 hr when given in tail vein; (n=5); type: ADME, organism-based; conditions: in vivo, iv; summary of the method: as §2
[11] = Biodistribution of [18F]-FEDPN in rat heart after 2 hr when given in tail vein; (n=5); type: ADME, organism-based; conditions: in vivo, iv; summary of the method: as §2
[12] = Biodistribution of [18F]-FEDPN in rat spleen after 2 hr when given in tail vein; (n=5); type: ADME, organism-based; conditions: in vivo, iv; summary of the method: as §2
[13] = Biodistribution of [18F]FEDPN in rat thymus after 30 min when given in tail vein; (n=5); type: ADME, organism-based; conditions: in vivo, iv, 0.5 h
Summary of the method: (§3)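 Immature female Sprague–Dawley rats (<25 days old) under isoflurane/O2 got 20 µCi tracer in 150 µL 20% ethanol/saline by tail vein. […] Rats were killed at 30 min, 1 h or 2 h. Organs were blotted, weighed and gamma-counted against an injectate standard. Data are %ID/g ± SD, five rats per point.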

[14] = Biodistribution of [18F]FEDPN in rat uterus after 30 min when given in tail vein; (n=5); type: ADME, organism-based; conditions: in vivo, iv, 0.5 h; summary of the method: as §3
[15] = Biodistribution of [18F]-FEDPN in rat heart after 1 hr block when given in tail vein; (n=5); type: ADME, organism-based; conditions: in vivo, iv; summary of the method: as §2
[16] = Biodistribution of [18F]-FEDPN in rat kidney after 1 hr block when given in tail vein; (n=5); type: ADME, organism-based; conditions: in vivo, iv; summary of the method: as §2
[17] = Biodistribution of [18F]FEDPN in alpha estrogen receptor knock out mouse liver after 2 h; (n=3); type: ADME, organism-based; conditions: in vivo
Summary of the method: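 ERKO female mice (αERKO or βERKO), rested 48 h after shipping, placed on estrogen-free chow, and staged by daily vaginal smears. Injected in a nonestrous stage with 11 µCi [18F]FEDPN in 130 µL of 10% ethanol/saline. Killed at 30 min, 1 h or 2 h. Organs counted and reported as %ID/g ± SD, three animals per point.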

[18] = Biodistribution of [18F]FEDPN in beta estrogen receptor knock out mouse fat after 30 min; (n=3); type: ADME, organism-based, Adipose tissue; conditions: in vivo, 0.5 h; summary of the method: as §1
[19] = Biodistribution of [18F]FEDPN in alpha estrogen receptor knock out mouse thymus after 1 h; (n=3); type: ADME, organism-based; conditions: in vivo; summary of the method: as §1
[20] = Biodistribution of [18F]FES in beta estrogen receptor knock out mouse uterus after 30 min; (n=3); type: ADME, organism-based; conditions: in vivo, 0.5 h
[21] = Biodistribution of [18F]FES in alpha estrogen receptor knock out mouse kidney after 30 min; (n=3); type: ADME, organism-based; conditions: in vivo, 0.5 h
Summary of the method: (§4)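 Female αERKO mice were rested 48 h after shipping and fed estrogen-free chow. They were staged by daily vaginal smears and studied in diestrus. Each received 13 µCi [18F]FES in 100 µL 10% ethanol/saline and was sacrificed at 30 min, 1 h or 2 h (n = 3 per time). Tissue uptake is given as %ID/g ± SD.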

[22] = Biodistribution of [18F]FES in alpha estrogen receptor knock out mouse spleen after 30 min; (n=3); type: ADME, organism-based; conditions: in vivo, 0.5 h
[23] = Biodistribution of [18F]FES in beta estrogen receptor knock out mouse lung after 30 min(n=2); mice in nonestrus stage; type: ADME, organism-based; conditions: in vivo, 0.5 h
[24] = Biodistribution of [18F]FES in beta estrogen receptor knock out mouse ovaries after 30 min(n=2); mice in nonestrus stage; type: ADME, organism-based, Female gonad; conditions: in vivo, 0.5 h
[25] = Biodistribution of [18F]FES in beta estrogen receptor knock out mouse kidney after 30 min(n=2); mice in nonestrus stage; type: ADME, organism-based; conditions: in vivo, 0.5 h
[26] = Biodistribution of [18F]-FES in alpha estrogen receptor knock out mouse bone after 2 h; (n=3); type: ADME, organism-based, Bone element; conditions: in vivo; summary of the method: as §4
[27] = Biodistribution of [18F]-FES in beta estrogen receptor knock out mouse heart after 30 min; (n=3); type: ADME, organism-based; conditions: in vivo, 0.5 h
Summary of the method: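 Female βERKO mice in estrus were used because repeated swabbing had induced pseudopregnancy. They were fed estrogen-free chow. Each received 13 µCi [18F]FES in 100 µL 10% ethanol/saline and was sacrificed at 30 min, 1 h or 2 h (n = 3 each). Tissue uptake is given as %ID/g ± SD.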

[28] = Biodistribution of [18F]-FES in alpha estrogen receptor knock out mouse brain after 2 h; (n=3); type: ADME, organism-based; conditions: in vivo
Summary of the method: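 αERKO mice staged in diestrus by vaginal smear after rest on estrogen-free chow. Injected with 13 µCi [18F]FES in 100 µL of 10% ethanol/saline and killed at 30 min, 1 h or 2 h (n=3 each). Tissues weighed and gamma-counted, reported as %ID/g ± SD.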

[29] = Biodistribution of [18F]FES in alpha estrogen receptor knock out mouse heart after 1 h; (n=3); type: ADME, organism-based; conditions: in vivo
Summary of the method: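 Female αERKO mice rested 48 h after shipping and fed estrogen-free chow. Estrous stage was checked by daily vaginal smears, and mice were used in diestrus. Each received 13 µCi [18F]FES in 100 µL 10% ethanol/saline. Animals were sacrificed at 30 min, 1 h or 2 h (n = 3 each). Tissue uptake is reported as %ID/g ± SD.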

[30] = Biodistribution of [18F]FES in alpha estrogen receptor knock out mouse liver after 2 h; (n=3); type: ADME, organism-based; conditions: in vivo; summary of the method: as §4
[31] = Biodistribution of [18F]FES in alpha estrogen receptor knock out mouse kidney after 1 h; (n=3); type: ADME, organism-based; conditions: in vivo; summary of the method: as §4
[32] = Biodistribution of [18F]FES in beta estrogen receptor knock out mouse fat after 30 min(n=2); mice in nonestrus stage; type: ADME, organism-based, Adipose tissue; conditions: in vivo, 0.5 h
[33] = Biodistribution of [18F]FES in alpha estrogen receptor knock out mouse liver after 30 min; (n=3); type: ADME, organism-based; conditions: in vivo, 0.5 h; summary of the method: as §4
[34] = Biodistribution of [18F]FES in beta estrogen receptor knock out mouse thymus after 30 min; (n=3); type: ADME, organism-based; conditions: in vivo, 0.5 h

N#C[C@H](c1ccc(O)cc1)[C@@H](CCF)c1ccc(O)cc1
Biodistribution [1]: 1.21 %ID/g
Biodistribution [2]: 0.99 %ID/g
Biodistribution [3]: 0.09 %ID/g
Biodistribution [4]: 0.4 %ID/g
Biodistribution [5]: 4.92 %ID/g
Biodistribution [6]: 1.71 %ID/g
Biodistribution [7]: 0.75 %ID/g
Biodistribution [8]: 0.37 %ID/g
Biodistribution [9]: 0.1 %ID/g
Biodistribution [10]: 0.29 %ID/g
Biodistribution [11]: 0.11 %ID/g
Biodistribution [12]: 0.06 %ID/g
Biodistribution [13]: 0.52 %ID/g
Biodistribution [14]: 0.95 %ID/g
Biodistribution [15]: 0.19 %ID/g
Biodistribution [16]: 1.01 %ID/g
Biodistribution [17]: 1.93 %ID/g
Biodistribution [18]: 0.89 %ID/g
Biodistribution [19]: 0.68 %ID/g

C[C@]12CC[C@@H]3c4ccc(O)cc4CC[C@H]3[C@@H]1C[C@@H](F)[C@@H]2O [FLUOROESTRADIOL]
Biodistribution [20]: 8.34 %ID/g
Biodistribution [21]: 2.46 %ID/g
Biodistribution [22]: 0.59 %ID/g
Biodistribution [23]: 3.57 %ID/g
Biodistribution [24]: 6.6 %ID/g
Biodistribution [25]: 4.44 %ID/g
Biodistribution [26]: 0.23 %ID/g
Biodistribution [27]: 1.04 %ID/g
Biodistribution [28]: 0.03 %ID/g
Biodistribution [29]: 0.15 %ID/g
Biodistribution [30]: 3.67 %ID/g
Biodistribution [31]: 1.07 %ID/g
Biodistribution [32]: 2.31 %ID/g
Biodistribution [33]: 7.47 %ID/g
Biodistribution [34]: 1.38 %ID/g

Reference: ChEMBL document CHEMBL1141109, “Synthesis of an estrogen receptor beta-selective radioligand: 5-[18F]fluoro-(2R,3S)-2,3-bis(4-hydroxyphenyl)pentanenitrile and comparison of in vivo distribution with 16alpha-[18F]fluoro-17beta-estradiol” (J Med Chem, 2005)
